≈ marks a conversion by molar mass, not a printed value.
What was measured:
Format in all cases: functional
[1] = system: Acinetobacter baumannii; experiment: Antibacterial activity against Acinetobacter baumannii assessed as percent cumulative susceptible isolates at minimum inhibitory concentration of 0.06 ug/ml by CLSI broth microdilution method; design: scale not given: the % may be the effect or the level left
[2] = system: Staphylococcus epidermidis; experiment: Antibacterial activity against methicillin-resistant Staphylococcus epidermidis assessed as percent cumulative susceptible isolates at minimum inhibitory concentration of 4 ug/ml by CLSI broth microdilution method; design: scale not given: the % may be the effect or the level left
[3] = system: Enterococcus faecalis; experiment: Antibacterial activity against Enterococcus faecalis assessed as percent cumulative susceptible isolates at minimum inhibitory concentration of 32 ug/ml by CLSI broth microdilution method; design: scale not given: the % may be the effect or the level left
[4] = system: Streptococcus pneumoniae; experiment: Antibacterial activity against Streptococcus pneumoniae assessed as percent cumulative susceptible isolates at minimum inhibitory concentration of 8 ug/ml by CLSI broth microdilution method; design: scale not given: the % may be the effect or the level left
[5] = system: Staphylococcus aureus; experiment: Antibacterial activity against community-associated methicillin-resistant Staphylococcus aureus assessed as percent cumulative susceptible isolates at minimum inhibitory concentration of 1 ug/ml by CLSI broth microdilution method; design: scale not given: the % may be the effect or the level left
[6] = system: Staphylococcus aureus; experiment: Antibacterial activity against community-associated methicillin-resistant Staphylococcus aureus assessed as percent cumulative susceptible isolates at minimum inhibitory concentration of 8 ug/ml by CLSI broth microdilution method; design: scale not given: the % may be the effect or the level left
Summary of the method: (§1)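 Clinical isolates tested by CLSI broth microdilution using 96-well panels of doubling drug dilutions in cation-adjusted Mueller-Hinton broth with 5% lysed horse blood. MIC was read from these panels. Panel quality control used CLSI ATCC strains, including S. pneumoniae 49619, S. aureus 29213, E. faecalis 29212 and E. coli 25922. Cumulative percentages of isolates were tabulated at each MIC.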

[7] = system: Stenotrophomonas maltophilia; experiment: Antibacterial activity against Stenotrophomonas maltophilia assessed as percent cumulative susceptible isolates at minimum inhibitory concentration of 8 ug/ml by CLSI broth microdilution method; design: scale not given: the % may be the effect or the level left
[8] = system: Staphylococcus epidermidis; experiment: Antibacterial activity against methicillin-susceptible Staphylococcus epidermidis assessed as percent cumulative susceptible isolates at minimum inhibitory concentration of 8 ug/ml by CLSI broth microdilution method; design: scale not given: the % may be the effect or the level left
[9] = system: Klebsiella pneumoniae; experiment: Antibacterial activity against Klebsiella pneumoniae assessed as percent cumulative susceptible isolates at minimum inhibitory concentration of <=[…] by CLSI broth microdilution method; design: scale not given: the % may be the effect or the level left
[10] = system: Staphylococcus aureus; experiment: Antibacterial activity against hospital-associated methicillin-resistant Staphylococcus aureus assessed as percent cumulative susceptible isolates at minimum inhibitory concentration of 2 ug/ml by CLSI broth microdilution method; design: scale not given: the % may be the effect or the level left; summary of the method: as §1
[11] = system: Stenotrophomonas maltophilia; experiment: Antibacterial activity against Stenotrophomonas maltophilia assessed as percent cumulative susceptible isolates at minimum inhibitory concentration of 64 ug/ml by CLSI broth microdilution method; design: scale not given: the % may be the effect or the level left
[12] = system: Staphylococcus aureus; experiment: Antibacterial activity against non-levofloxacin susceptible Staphylococcus aureus assessed as percent cumulative susceptible isolates at minimum inhibitory concentration of 2 ug/ml by CLSI broth microdilution method; design: scale not given: the % may be the effect or the level left
[13] = system: Klebsiella pneumoniae; experiment: Antibacterial activity against Klebsiella pneumoniae assessed as percent cumulative susceptible isolates at minimum inhibitory concentration of 8 ug/ml by CLSI broth microdilution method; design: scale not given: the % may be the effect or the level left
[14] = system: Staphylococcus epidermidis; experiment: Antibacterial activity against methicillin-susceptible Staphylococcus epidermidis assessed as percent cumulative susceptible isolates at minimum inhibitory concentration of […] by CLSI broth microdilution method; design: scale not given: the % may be the effect or the level left
[15] = system: Staphylococcus aureus; experiment: Antibacterial activity against methicillin-resistant Staphylococcus aureus assessed as percent cumulative susceptible isolates at minimum inhibitory concentration of 4 ug/ml by CLSI broth microdilution method; design: scale not given: the % may be the effect or the level left
[16] = system: Staphylococcus aureus; experiment: Antibacterial activity against hospital-associated methicillin-resistant Staphylococcus aureus assessed as percent cumulative susceptible isolates at minimum inhibitory concentration of […] by CLSI broth microdilution method; design: scale not given: the % may be the effect or the level left
[17] = system: Streptococcus pneumoniae; experiment: Antibacterial activity against Streptococcus pneumoniae assessed as percent cumulative susceptible isolates at minimum inhibitory concentration of 0.03 ug/ml by CLSI broth microdilution method; design: scale not given: the % may be the effect or the level left
[18] = system: Streptococcus pneumoniae; experiment: Antibacterial activity against Streptococcus pneumoniae assessed as percent cumulative susceptible isolates at minimum inhibitory concentration of […] by CLSI broth microdilution method; design: scale not given: the % may be the effect or the level left
[19] = system: Enterococcus faecalis; experiment: Antibacterial activity against Enterococcus faecalis assessed as percent cumulative susceptible isolates at minimum inhibitory concentration of 0.03 ug/ml by CLSI broth microdilution method; design: scale not given: the % may be the effect or the level left
[20] = system: Enterococcus faecium; experiment: Antibacterial activity against Enterococcus faecium assessed as percent cumulative susceptible isolates at minimum inhibitory concentration of 8 ug/ml by CLSI broth microdilution method; design: scale not given: the % may be the effect or the level left
[21] = system: Streptococcus pneumoniae; experiment: Antibacterial activity against penicillin-resistant Streptococcus pneumoniae by CLSI M7-A7 broth microdilution method
Summary of the method: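 Broth microdilution per CLSI guidelines on clinical isolates, using panels of doubling drug dilutions in cation-adjusted Mueller-Hinton broth with 5% lysed horse blood. MIC read per CLSI, and cumulative percentage of isolates inhibited at each concentration tabulated.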

[22] = Ratio of fAUC (0 to 24 hrs) in in vitro PK/PD model at 750 mg to MIC for Staphylococcus epidermidis
[23] = system: Staphylococcus aureus; experiment: Antibacterial activity against Levofloxacin-susceptible Staphylococcus aureus assessed as percent cumulative susceptible isolates at minimum inhibitory concentration of 0.06 ug/ml by CLSI broth microdilution method; design: scale not given: the % may be the effect or the level left
[24] = system: Proteus mirabilis; experiment: Antibacterial activity against Proteus mirabilis assessed as percent cumulative susceptible isolates at minimum inhibitory concentration of 1 ug/ml by CLSI broth microdilution method; design: scale not given: the % may be the effect or the level left
[25] = system: Stenotrophomonas maltophilia; experiment: Antibacterial activity against Stenotrophomonas maltophilia assessed as percent cumulative susceptible isolates at minimum inhibitory concentration of 32 ug/ml by CLSI broth microdilution method; design: scale not given: the % may be the effect or the level left
[26] = system: Staphylococcus aureus; experiment: Antibacterial activity against non-levofloxacin susceptible Staphylococcus aureus assessed as percent cumulative susceptible isolates at minimum inhibitory concentration of […] by CLSI broth microdilution method; design: scale not given: the % may be the effect or the level left
[27] = system: Streptococcus pneumoniae; experiment: Antibacterial activity against Streptococcus pneumoniae assessed as percent cumulative susceptible isolates at minimum inhibitory concentration of <=0.008 ug/ml by CLSI broth microdilution method; design: scale not given: the % may be the effect or the level left
[28] = system: Staphylococcus epidermidis; experiment: Antibacterial activity against methicillin-susceptible Staphylococcus epidermidis assessed as percent cumulative susceptible isolates at minimum inhibitory concentration of 0.03 ug/ml by CLSI broth microdilution method; design: scale not given: the % may be the effect or the level left
[29] = system: Proteus mirabilis; experiment: Antibacterial activity against Proteus mirabilis assessed as percent cumulative susceptible isolates at minimum inhibitory concentration of […] by CLSI broth microdilution method; design: scale not given: the % may be the effect or the level left
[30] = system: Enterococcus faecium; experiment: Antibacterial activity against Enterococcus faecium assessed as percent cumulative susceptible isolates at minimum inhibitory concentration of 64 ug/ml by CLSI broth microdilution method; design: scale not given: the % may be the effect or the level left
[31] = system: Pseudomonas aeruginosa; experiment: Antibacterial activity against Pseudomonas aeruginosa assessed as percent cumulative susceptible isolates at minimum inhibitory concentration of 4 ug/ml by CLSI broth microdilution method; design: scale not given: the % may be the effect or the level left
[32] = system: Enterococcus faecalis; experiment: Antibacterial activity against Enterococcus faecalis by CLSI M7-A7 broth microdilution method
[33] = system: Escherichia coli; experiment: Antibacterial activity against Escherichia coli assessed as percent cumulative susceptible isolates at minimum inhibitory concentration of 256 ug/ml by CLSI broth microdilution method; design: scale not given: the % may be the effect or the level left
[34] = system: Enterococcus faecalis; experiment: Antibacterial activity against Enterococcus faecalis assessed as percent cumulative susceptible isolates at minimum inhibitory concentration of 0.5 ug/ml by CLSI broth microdilution method; design: scale not given: the % may be the effect or the level left
[35] = system: Escherichia coli; experiment: Antibacterial activity against Escherichia coli assessed as percent cumulative susceptible isolates at minimum inhibitory concentration of >=[…] by CLSI broth microdilution method; design: scale not given: the % may be the effect or the level left

C[C@H]1COc2c(N3CCN(C)CC3)c(F)cc3c(=O)c(C(=O)O)cn1c23.C[C@H]1COc2c(N3CCN(C)CC3)c(F)cc3c(=O)c(C(=O)O)cn1c23.O [LEVOFLOXACIN]
Activity [1]: 6.7%
Activity [2]: 11.1%
Activity [3]: 100%
Activity [4]: 99.5%
Activity [5]: 32%
Activity [6]: 96%
Activity [7]: 92.3%
Activity [8]: 76.7%

COc1c(N2C[C@@H](C)C[C@H](N)C2)ccc2c(=O)c(C(=O)O)cn(C3CC3)c12 [NEMONOXACIN]
Activity [9]: 0.5%
Activity [10]: 22.2%
Activity [11]: 100%
Activity [12]: 36.1%
Activity [13]: 95%
Activity [14]: 37.2%
Activity [15]: 65.4%
Activity [16]: 2%
Activity [17]: 99.1%
Activity [18]: 91%
Activity [19]: 2.5%
Activity [20]: 44.7%
MIC90 [21]: 0.03 µg/mL (≈ 0.0808 µM)
RatioAUC/MIC [22]: 98
Activity [23]: 97.1%
Activity [24]: 75.8%
Activity [25]: 92.3%
Activity [26]: 8.9%
Activity [27]: 19.2%
Activity [28]: 53.5%
Activity [29]: 24.2%
Activity [30]: 84.2%
Activity [31]: 78.1%
MIC90 [32]: 1 µg/mL (≈ 2.69 µM)
Activity [33]: 99.7%
Activity [34]: 70.4%
Activity [35]: 100%
